MT1-MMP act inh – blocks activation of human MT1-MMP. GFP/RFP ratio change, % at 20 µM. P50281. HT1080 RFP-PRO-GFP cells, GFP/RFP ratio fluorescence, overnight; percent of plate control window, DMSO zero. AID 651647. hit rate 0.061% among 360,000;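 active = GFP/RFP ratio change of at least 30% with cell ATP level not reduced by more than half and red fluorescence within 50% of control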
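Read-out: GFP/RFP fluorescence ratio; Test system: RFP-PRO-GFP reporter HT1080 cells; Compound dosing: single-point 20 µM compound, 1% DMSO; Times: overnight compound exposure at 37 °C.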
UCH37 DUB inh – inhibitors of human deubiquitinating enzyme UCH37; hit rate 0.33% among 330,000; purified proteasome/UCH37, Ub-AMC cleavage fluorescence; inhibition, % (no concentration beside the values);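 active = mean inhibition over replicate wells above about 20%, limit read from the data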;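 note: 0% = compound-free wells with enzyme and 100% = wells lacking proteasome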
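system = Proteasome-associated human UCH37 deubiquitinase | amount = 0.15 nM proteasome as dispensed | medium = pH 7.4 Tris-HCl (50 mM) with ovalbumin, ATP-MgCl2, DTT | incubation = 30 min preincubation with enzyme, 25 min cleavage at room temperature | detection = AMC fluorescence 355/460 nm | read-out basis = percent inhibition | controls = no-proteasome and no-compound wells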
CTSL1 counter – counter-screen for PFM18AAP inhibitors: inhibitors of F. hepatica cathepsin L1; hit rate 0.49% among 300,000; AID 1906; recombinant F. hepatica cathepsin L1, Z-Leu-Arg-MCA fluorescence; inhibition, % at 5.96 µM;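 active = inhibition above the mean of all tested compounds plus 3 SD, set per screening campaign, cut at about 17% in these data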;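 note: 0% = plate median of test compound wells and 100% = 1 µM Z-Phe-Ala-diazomethylketone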
CendR NRP1 mod – modulators of CendR peptide binding to human neuropilin-1; O14786; FAM-RPARPAR peptide binding to NRP-1, fluorescence polarization; inhibition, % at 25 µM; hit rate 0.85% among 360,000;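 active = inhibition or corrected inhibition above about 18%, plus a signal ratio from 0.5 to 1.5, limit read from the data, passing the limit was not always enough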
Target sequence (O14786 whole entry, looked up): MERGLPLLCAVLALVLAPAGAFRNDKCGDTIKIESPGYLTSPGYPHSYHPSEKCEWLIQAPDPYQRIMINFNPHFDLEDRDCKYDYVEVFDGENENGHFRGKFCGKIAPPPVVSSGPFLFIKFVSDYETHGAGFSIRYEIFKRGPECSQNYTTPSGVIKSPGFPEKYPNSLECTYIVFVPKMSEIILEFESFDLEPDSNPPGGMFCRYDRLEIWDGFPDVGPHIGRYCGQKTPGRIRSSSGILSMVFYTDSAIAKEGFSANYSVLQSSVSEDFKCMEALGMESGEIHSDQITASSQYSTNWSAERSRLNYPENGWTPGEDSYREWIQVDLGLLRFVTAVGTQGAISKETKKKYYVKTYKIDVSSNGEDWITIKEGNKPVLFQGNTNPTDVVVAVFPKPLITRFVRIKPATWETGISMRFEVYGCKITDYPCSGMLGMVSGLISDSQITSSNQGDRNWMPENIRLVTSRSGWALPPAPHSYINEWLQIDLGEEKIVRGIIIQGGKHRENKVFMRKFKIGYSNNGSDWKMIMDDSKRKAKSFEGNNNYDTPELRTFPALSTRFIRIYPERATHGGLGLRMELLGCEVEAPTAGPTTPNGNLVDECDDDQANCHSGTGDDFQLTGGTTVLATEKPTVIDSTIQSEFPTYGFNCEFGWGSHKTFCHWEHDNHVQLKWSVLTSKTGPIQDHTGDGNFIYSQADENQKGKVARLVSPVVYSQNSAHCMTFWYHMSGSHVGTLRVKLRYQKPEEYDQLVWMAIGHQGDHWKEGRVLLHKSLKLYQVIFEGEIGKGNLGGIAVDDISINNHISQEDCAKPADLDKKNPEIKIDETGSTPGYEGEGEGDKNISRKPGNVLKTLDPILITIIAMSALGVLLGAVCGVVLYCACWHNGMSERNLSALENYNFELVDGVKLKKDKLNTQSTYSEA
DAGLB inhibitor – diacylglycerol lipase beta (human) inhibition; Q8NCG7; HEK293T DAGLB membrane lysate, EnzChek fluorogenic substrate; inhibition, % at 5.17 µM; hit rate 0.059% among 340,000; in the data active = inhibition above about 34%;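 note: 0% = enzyme with vehicle and 100% = wells lacking enzyme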
Starred values were filed as active, the others as inactive; . = not tested or not shown. Sampled rows, rich in hits. Any-hit rate of the full collection: about 1.5%.

SMILES | MT1-MMP act inh | UCH37 DUB inh | CTSL1 counter | CendR NRP1 mod | DAGLB inhibitor
C#CCOCCOCCOCCNc1nc(N2CCN(C(=O)[C@H]([C@@H](C)CC)n3cc([C@@H](N)CO)nn3)CC2)nc(N2CCN(C(=O)[C@H](CCCCN)n3cc([C@@H](N)C(C)CC)nn3)CC2)n1 (stereo partly drawn) | 0.5 | 1.3 | 3.7 | 4.0 | -0.6
COc1cc([N+](=O)[O-])cc(/C=N/NC(=O)C(C)Nc2cccc3ccccc23)c1O (stereo not drawn) | 4.3 | . | -1.6 | 31.8* | 20.5
CCOC(=O)Cc1csc(N/N=C/c2ccccc2)n1 | 1.1 | . | 1.8 | -1.6 | 3.1
COc1ccccc1Nc1nc2nonc2nc1N1CCC(C)CC1 | 1.5 | -1.0 | 2.7 | -5.0 | 1.2
CC(C)C[C@H](NC(=O)c1[nH]cnc1C(=O)Nc1ccccc1)C(=O)OC(C)(C)C | -32.7 | 28.2* | 6.5 | -7.7 | -7.0
COc1ccc2c(C(=O)CCl)c[nH]c2c1 | -4.0 | 1.4 | 36.3* | -30.3 | 1.8
O=C(NN=Cc1ccc(Cl)c([N+](=O)[O-])c1)c1ccc2nc[nH]c2c1 | . | 4.5 | . | . | .
Cc1ccc(-n2nc3c(n2)C(=NO)CCC3=NO)cc1 | . | -2.4 | . | . | .
COc1ccc(Cn2c(C3CC3)nc3ccc(NC(=O)c4cccnc4)cc3c2=O)cc1 | -4.3 | -0.4 | 1.9 | 32.5* | 0.5
O=C(CCl)NCc1c(Cl)cccc1-n1cccc1 | -6.7 | 4.6 | 17.5* | -11.3 | -1.0
CCCC[C@H](CC(=O)c1ccccc1)[C@@H](OC(C)=O)C(=O)Oc1c(C(C)C)cccc1C(C)C | -11.5 | 25.0* | . | -3.0 | -12.9
O=C(Nc1ccc(C(F)(F)F)cc1)c1cc(S(=O)(=O)NCC2COc3ccccc3O2)ccc1F (stereo not drawn) | 4.8 | 0.9 | 3.6 | 82.4* | -4.2
CC(=NNC(=O)CNc1cccc(C(F)(F)F)c1)c1ccc(Br)cc1 | . | -4.0 | . | . | .
Cc1cc(C)c(NC(=O)c2cc(C(=O)O)ccc2C(=O)O)c([N+](=O)[O-])c1 | 0.6 | 46.6* | -1.8 | 5.1 | 0.5
CC(=O)c1sc(NN=Cc2cccc(O)c2)nc1C | . | -4.5 | . | . | .
CCC(C=NNC(=O)C(=O)NN=CC(CC)CC)CC | . | 5.6 | . | . | .
CCOc1ccccc1N(CC(=O)N1CCOCC1)S(=O)(=O)c1ccc(SC)cc1 | 3.0 | -4.6 | . | 28.5* | 2.7
COc1ccccc1OCC(=O)NNC(=O)CSC(=S)N1CCCC1 | 3.0 | 3.0 | . | 23.6* | -2.7
CCCCn1nc2cc(C(=O)NCc3cc(C(F)(F)F)cc(C(F)(F)F)c3)ccc2c1OC | 1.1 | -17.7 | 5.8 | 26.6* | -11.2
Cc1ccc(C(=O)N/N=C/C=C/c2ccccc2)o1 | -0.7 | . | 6.8 | 2.7 | 2.9
Cc1ccc2c(c1)-c1c(cnn1CC(=O)N(Cc1ccco1)C1CCCCC1)CO2 | -2.7 | 1.6 | 29.0* | 5.2 | -10.4
COc1ccc(C2CC(c3cccs3)=NN2c2nc(-c3ccccc3)cs2)cc1OC (stereo not drawn) | 11.2 | -156.7 | 34.2* | -10.2 | 0.0
O=C(CNC(=O)C(c1ccccc1)c1ccccc1)NN=Cc1ccc2c(c1)OCO2 | . | -1.0 | . | . | .
CC(=O)OCC(=O)C1(O)CCC2C3CC(C)C4=CC(=O)C=CC4(C)C3=CCC21C (stereo not drawn) | 2.5 | 2.0 | . | 18.9* | -6.9
Cc1ccc(-c2c(C(=O)NN=Cc3cccc(Cl)c3)nnn2-c2nonc2N)cc1 | . | 3.2 | . | . | .
SMILES | MT1-MMP act inh | UCH37 DUB inh | CTSL1 counter | CendR NRP1 mod | DAGLB inhibitor
Cc1ccc(NNS(=O)(=O)c2ccc(C)cc2)cc1 | 0.8 | 2.5 | -2.1 | 28.1* | 0.9
CCOC(=O)CC(=O)Nc1ncnc2c1C(c1ccccc1)c1c(ccc3ccccc13)O2 (stereo not drawn) | -5.6 | 1.0 | . | 23.7* | 2.5
COc1ccc(CCNC(=O)c2ccc(N(C)S(=O)(=O)c3ccc(C)cc3)cc2)cc1 | -1.3 | 6.0 | 5.8 | 21.4* | -4.4
COc1ccc(OC)c(C=NNC(=O)CSc2nnc(CCCc3ccc(OC)c(C)c3)o2)c1 | . | -280.7 | . | . | .
COc1ccc(C=NNc2nc(C)c([N+](=O)[O-])c(N(C)c3ccccc3)n2)cc1OC | . | 4.8 | . | . | .
COc1cc(OC)cc(C(=O)Nc2ncc3c(n2)CC(C)CC3=O)c1 (stereo not drawn) | 0.2 | -2.0 | 0.2 | 34.8* | 4.3
O=C(Cc1cccs1)NNC(=S)NCc1ccc(Cl)cc1 | 3.3 | 0.6 | -4.3 | 1.0 | 3.5
O=c1[nH]c2ccccc2c(O)c1SCCO | -3.4 | 0.4 | -3.9 | 0.0 | -1.5
COc1ccc(C(=O)Nc2c(F)c(F)c(F)c(F)c2F)c(OC)c1 | 6.0 | -0.5 | 4.0 | 20.2* | -2.8
COc1ccc(NC(=O)Cn2c(=O)sc3ccccc32)c(OC)c1 | 7.1 | 1.6 | 20.6* | -13.3 | -0.9
CC(/C=C/C=C/c1ccccc1)=N\NC(=O)c1cccnc1 | -0.1 | . | 21.8* | -3.3 | -2.4
Cc1ccc(Nc2c(-c3ccccn3)nc3cc(C)ccn23)cc1 | -8.2 | -4.1 | 5.7 | 7.2 | 6.4
O=C(NCC(=O)N1CCN(c2ccc([N+](=O)[O-])cc2)CC1)c1ccco1 | 10.0 | 6.6 | . | -10.5 | 0.1
Cc1nc(SCc2ccc(O)c([N+](=O)[O-])c2)n[nH]1 | 3.5 | . | -0.6 | -2.7 | 2.8
CC(=NOCC(=O)OCC(=O)N(C)c1ccccc1)c1ccc2c(c1)OCO2 | . | 2.0 | . | . | .
O=C(COc1ccccc1)NCC(=O)NN=Cc1ccc(Cl)cc1 | . | 0.5 | . | . | .
O=C(NN=C(c1ccccc1)c1ccncc1)c1ccc2c(c1)OCO2 | . | 4.9 | . | . | .
COc1cc(N)c2ncccc2c1OC | 7.5 | 4.4 | . | -0.1 | 0.9
Cc1ccc(/C=C/C(=O)OC(C)C(=O)Nc2ccc(Cl)cn2)o1 (stereo not drawn) | -2.0 | -1.5 | 27.7* | -10.0 | 2.6
CCCCOc1ccc(-c2nc(C=Nc3nccs3)c(O)o2)cc1 | . | 6.2 | . | . | .
CNC(=O)c1cc(Oc2ccc(NC(=O)Nc3ccc(Cl)c(C(F)(F)F)c3)cc2)ccn1 | 7.4 | 31.2* | . | 7.0 | -0.5
CCCCCn1c(N2CCN(c3cccc(Cl)c3)CC2)nc2c1c(=O)[nH]c(=O)n2C | -2.1 | 4.2 | 5.4 | 28.1* | 2.5
O=C(NN=C/C=C/c1ccc([N+](=O)[O-])cc1)c1cccs1 | . | 5.9 | . | . | .
O=C1c2cc(Cl)ccc2OC2(CCNCC2)C12CC(c1ccc(Cl)cc1)=NO2 (stereo not drawn) | -0.4 | -0.3 | 5.0 | 24.7* | -0.2
O=C(Nc1ccc(Cl)c(C(F)(F)F)c1)c1ccncc1 | -5.1 | 1.5 | 3.3 | 5.8 | -1.6
O=C(CN1C(=O)c2ccccc2C1=O)NC1CCC(O)CC1 (stereo not drawn) | -1.0 | 3.8 | . | 25.1* | 0.7
